{"source": "ChEMBL document CHEMBL1143653", "about": "“Discovery of a (1H-benzoimidazol-2-yl)-1H-pyridin-2-one (BMS-536924) inhibitor of insulin-like growth factor I receptor kinase with in vivo antitumor activity” (J Med Chem, 2005)", "key": {"[1]": {"target": "Cytochrome P450 2C9 (Homo sapiens, UniProt P11712)", "sequence (P11712 whole entry)": "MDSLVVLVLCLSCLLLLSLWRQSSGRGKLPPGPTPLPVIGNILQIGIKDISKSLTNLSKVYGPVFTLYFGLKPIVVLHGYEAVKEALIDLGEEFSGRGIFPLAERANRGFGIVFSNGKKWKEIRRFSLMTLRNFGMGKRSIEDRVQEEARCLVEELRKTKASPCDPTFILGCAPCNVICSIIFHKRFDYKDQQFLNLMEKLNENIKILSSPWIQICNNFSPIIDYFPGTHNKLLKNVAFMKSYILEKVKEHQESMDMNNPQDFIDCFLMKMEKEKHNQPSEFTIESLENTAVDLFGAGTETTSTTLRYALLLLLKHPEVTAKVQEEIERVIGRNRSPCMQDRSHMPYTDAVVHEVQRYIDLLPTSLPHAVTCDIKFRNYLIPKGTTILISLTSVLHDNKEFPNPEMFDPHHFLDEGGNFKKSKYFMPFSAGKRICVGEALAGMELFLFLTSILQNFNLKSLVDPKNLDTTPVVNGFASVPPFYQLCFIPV", "assay": "Concentration required to inhibit Cytochrome P450 2C9 in vitro by 50%"}, "[2]": {"target": "Cytochrome P450 2C19 (Homo sapiens, UniProt P33261)", "sequence (P33261 whole entry)": "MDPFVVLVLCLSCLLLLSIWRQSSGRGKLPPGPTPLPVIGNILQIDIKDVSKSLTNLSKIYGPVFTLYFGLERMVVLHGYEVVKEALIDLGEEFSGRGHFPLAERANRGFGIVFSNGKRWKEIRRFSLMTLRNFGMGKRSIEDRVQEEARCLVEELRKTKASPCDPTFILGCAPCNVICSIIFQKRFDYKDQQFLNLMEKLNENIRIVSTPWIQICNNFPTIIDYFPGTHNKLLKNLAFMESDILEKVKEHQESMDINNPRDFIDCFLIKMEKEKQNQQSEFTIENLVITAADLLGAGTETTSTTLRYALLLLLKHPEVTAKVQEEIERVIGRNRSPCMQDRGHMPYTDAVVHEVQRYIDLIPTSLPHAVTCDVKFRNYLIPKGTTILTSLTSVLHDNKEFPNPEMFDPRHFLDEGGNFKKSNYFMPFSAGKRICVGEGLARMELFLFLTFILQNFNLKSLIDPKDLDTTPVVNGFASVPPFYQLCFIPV", "assay": "Concentration required to inhibit cytochrome P450 isozyme CYP2C19 in vitro by 50%", "assay_type": "ADME"}, "[3]": {"target": "T1, Cytochrome P450 3A4 (Homo sapiens, UniProt P08684)", "T1 sequence (P08684 whole entry)": "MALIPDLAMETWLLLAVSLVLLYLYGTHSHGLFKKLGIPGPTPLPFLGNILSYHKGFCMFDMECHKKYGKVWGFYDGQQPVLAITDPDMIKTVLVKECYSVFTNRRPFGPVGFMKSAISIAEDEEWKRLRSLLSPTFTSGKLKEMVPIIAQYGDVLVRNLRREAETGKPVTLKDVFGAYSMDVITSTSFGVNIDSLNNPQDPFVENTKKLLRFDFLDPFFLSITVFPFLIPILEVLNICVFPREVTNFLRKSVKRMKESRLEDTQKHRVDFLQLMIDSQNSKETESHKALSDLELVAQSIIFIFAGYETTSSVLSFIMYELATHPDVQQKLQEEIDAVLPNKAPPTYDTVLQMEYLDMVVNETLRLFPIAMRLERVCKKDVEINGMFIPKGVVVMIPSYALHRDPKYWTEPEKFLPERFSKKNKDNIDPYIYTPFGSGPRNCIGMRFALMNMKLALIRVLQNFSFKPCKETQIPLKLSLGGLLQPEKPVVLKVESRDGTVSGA", "assay": "Concentration required to inhibit cytochrome P450 isozyme CYP3A4-BFC in vitro by 50%", "assay_type": "ADME"}, "[4]": {"target": "T2, Cytochrome P450 1A2 (Homo sapiens, UniProt P05177)", "T2 sequence (P05177 whole entry)": "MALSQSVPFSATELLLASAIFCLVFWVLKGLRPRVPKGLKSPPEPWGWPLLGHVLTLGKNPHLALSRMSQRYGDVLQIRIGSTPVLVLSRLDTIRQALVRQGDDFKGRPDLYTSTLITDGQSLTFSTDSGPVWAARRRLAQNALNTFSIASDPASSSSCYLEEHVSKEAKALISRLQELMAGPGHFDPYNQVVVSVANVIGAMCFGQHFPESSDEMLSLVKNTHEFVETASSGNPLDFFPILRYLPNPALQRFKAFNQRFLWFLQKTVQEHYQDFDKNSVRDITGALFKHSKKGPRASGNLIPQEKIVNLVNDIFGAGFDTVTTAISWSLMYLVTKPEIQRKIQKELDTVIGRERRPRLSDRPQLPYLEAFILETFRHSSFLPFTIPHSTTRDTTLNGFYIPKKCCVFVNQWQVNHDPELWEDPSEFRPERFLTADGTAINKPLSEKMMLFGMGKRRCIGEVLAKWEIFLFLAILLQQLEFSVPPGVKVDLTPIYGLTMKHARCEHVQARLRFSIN", "assay": "Concentration required to inhibit Cytochrome P450 1A2 in vitro by 50%", "assay_type": "ADME"}, "[5]": {"target": "T1, Cytochrome P450 3A4", "assay": "Concentration required to inhibit cytochrome P450 isozyme CYP3A4-BzRes in vitro by 50%", "assay_type": "ADME"}, "[6]": {"assay": "Total clearance in rat when administered intravenously at 4 mg/kg", "assay_type": "ADME, organism-based", "design": "dose 4 mg/kg, route intravenous", "settings": "in vivo, iv, read-out: CLtot"}, "[7]": {"assay": "Maximum concentration in rat administered orally at 50 mg/kg", "assay_type": "ADME, organism-based", "design": "dose 50 mg/kg, route oral", "settings": "in vivo, po"}, "[8]": {"assay": "Maximum concentration in dog administered orally at 5 mg/kg", "assay_type": "ADME, organism-based, Canis lupus familiaris", "design": "dose 5 mg/kg, route oral", "settings": "in vivo, po"}, "[9]": {"assay": "Steady-state volume of distribution in dog when administered intravenously at 2 mg/kg", "assay_type": "ADME, organism-based, Canis lupus familiaris", "design": "dose 2 mg/kg, route intravenous", "settings": "in vivo, iv, read-out: Vss"}, "[10]": {"assay": "Bioavailability in mouse administered perorally at 20 mg/kg", "assay_type": "ADME, organism-based", "settings": "in vivo, po"}, "[11]": {"system": "COLO 205", "assay": "In vitro inhibitory concentration against COLO 205 (colon) cell line with ATP concentration at 1/2Km", "assay_type": "functional, cell-based", "settings": "Homo sapiens"}, "[12]": {"system": "MCF7", "assay": "In vitro inhibitory concentration against MCF-7(breast) cell line with ATP concentration at 1/2Km", "assay_type": "functional, cell-based", "settings": "Homo sapiens"}, "[13]": {"assay": "Bioavailability in dog at 5 mg/kg oral dose", "assay_type": "ADME, organism-based, Canis lupus familiaris", "settings": "in vivo"}, "[14]": {"assay": "Total clearance in mouse when administered intravenously at 4 mg/kg", "assay_type": "ADME, organism-based", "design": "dose 4 mg/kg, route intravenous", "settings": "in vivo, iv, read-out: CLtot"}, "[15]": {"assay": "Steady-state volume of distribution in monkey when administered intravenously at 2 mg/kg", "assay_type": "ADME, organism-based", "design": "dose 2 mg/kg, route intravenous", "settings": "cercopithecidae, in vivo, iv, read-out: Vss"}, "[16]": {"assay": "Maximum concentration in mouse administered orally at 20 mg/kg", "assay_type": "ADME, organism-based", "design": "dose 20 mg/kg, route oral", "settings": "in vivo, po"}, "[17]": {"assay": "Maximum concentration in monkey administered orally at 5 mg/kg", "assay_type": "ADME, organism-based", "design": "dose 5 mg/kg, route oral", "settings": "cercopithecidae, in vivo, po"}, "[18]": {"assay": "Bioavailability in rat administered perorally at 50 mg/kg", "assay_type": "ADME, organism-based", "settings": "in vivo, po"}, "[19]": {"assay": "Total clearance in dog when administered intravenously at 2 mg/kg", "assay_type": "ADME, organism-based, Canis lupus familiaris", "design": "dose 2 mg/kg, route intravenous", "settings": "in vivo, iv, read-out: CLtot"}, "[20]": {"assay": "Bioavailability in monkey at 5 mg/kg oral dose", "assay_type": "ADME, organism-based", "settings": "cercopithecidae, in vivo"}, "[21]": {"assay": "Total clearance in monkey at 2 mg/kg intravenous dose", "assay_type": "ADME, organism-based", "design": "dose 2 mg/kg, route intravenous", "settings": "cercopithecidae, in vivo, read-out: CLtot"}, "[22]": {"target": "Dual specificity mitogen-activated protein kinase kinase 1 (Homo sapiens, UniProt Q02750)", "sequence (Q02750 whole entry)": "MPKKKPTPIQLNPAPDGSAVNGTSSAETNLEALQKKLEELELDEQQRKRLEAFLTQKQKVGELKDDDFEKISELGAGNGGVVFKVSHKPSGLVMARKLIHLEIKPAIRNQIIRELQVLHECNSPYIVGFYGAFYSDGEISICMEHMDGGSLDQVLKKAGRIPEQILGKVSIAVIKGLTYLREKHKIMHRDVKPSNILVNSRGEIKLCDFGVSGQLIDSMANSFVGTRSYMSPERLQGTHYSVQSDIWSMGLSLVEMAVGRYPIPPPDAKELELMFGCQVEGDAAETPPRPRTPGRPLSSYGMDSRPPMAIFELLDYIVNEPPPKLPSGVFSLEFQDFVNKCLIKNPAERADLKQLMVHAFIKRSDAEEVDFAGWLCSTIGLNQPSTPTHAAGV", "assay": "In vitro inhibitory concentration against MEK with ATP concentration at 1/2Km", "how_it_was_run": "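Cell-free kinase inhibition assay. ATP was set at ½ Km, determined separately for each kinase, and the IC50 was derived under that condition.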"}, "[23]": {"assay": "In vitro inhibitory concentration against Geo (colon) cell line with ATP concentration at 1/2Km", "assay_type": "functional, Homo sapiens"}, "[24]": {"system": "RD", "assay": "In vitro inhibitory concentration against RD1 (rhabdomyosarcoma) cell line with ATP concentration at 1/2Km", "assay_type": "functional, cell-based", "settings": "Homo sapiens"}, "[25]": {"assay": "Steady-state volume of distribution in rat when administered intravenously at 4 mg/kg", "assay_type": "ADME, organism-based", "design": "dose 4 mg/kg, route intravenous", "settings": "in vivo, iv, read-out: Vss"}, "[26]": {"assay": "Steady-state volume of distribution in mouse when administered intravenously at 4 mg/kg", "assay_type": "ADME, organism-based", "design": "dose 4 mg/kg, route intravenous", "settings": "in vivo, iv, read-out: Vss"}, "[27]": {"assay": "In vitro inhibitory concentration against MDA PCa-2b (prostate) cell line with ATP concentration at 1/2Km", "assay_type": "functional, Homo sapiens"}}}
{"smiles": "Cc1cc(-n2ccnc2)cc2[nH]c(-c3c(NCC(O)c4cccc(Cl)c4)cc[nH]c3=O)nc12", "note": "(configuration not stated)", "values": [{"measurement": "IC50", "setting": "[1]", "value": "< 18", "unit": "nM"}, {"measurement": "IC50", "setting": "[2]", "value": 26, "unit": "nM"}, {"measurement": "IC50", "setting": "[3]", "value": "< 18", "unit": "nM"}, {"measurement": "IC50", "setting": "[4]", "value": "< 18", "unit": "nM"}, {"measurement": "IC50", "setting": "[5]", "value": "< 18", "unit": "nM"}]}
{"smiles": "Cc1cc(N2CCOCC2)cc2[nH]c(-c3c(NC[C@@H](O)c4cccc(Cl)c4)cc[nH]c3=O)nc12", "values": [{"measurement": "clearance", "setting": "[6]", "value": 5.8, "unit": "mL/min/kg"}, {"measurement": "Cmax", "setting": "[7]", "value": 69, "unit": "µM"}, {"measurement": "Cmax", "setting": "[8]", "value": 4.1, "unit": "µM"}, {"measurement": "Vd", "setting": "[9]", "value": 1.3, "unit": "L/kg"}, {"measurement": "bioavailability", "setting": "[10]", "value": 50, "unit": "%"}, {"measurement": "IC50", "setting": "[11]", "value": 212, "unit": "nM"}, {"measurement": "IC50", "setting": "[12]", "value": 460, "unit": "nM"}, {"measurement": "bioavailability", "setting": "[13]", "value": 70, "unit": "%"}, {"measurement": "clearance", "setting": "[14]", "value": 37.8, "unit": "mL/min/kg"}, {"measurement": "Vd", "setting": "[15]", "value": 1.4, "unit": "L/kg"}, {"measurement": "Cmax", "setting": "[16]", "value": 3.8, "unit": "µM"}, {"measurement": "Cmax", "setting": "[17]", "value": 1300, "unit": "nM"}, {"measurement": "bioavailability", "setting": "[18]", "value": "> 100", "unit": "%"}, {"measurement": "clearance", "setting": "[19]", "value": 4.1, "unit": "mL/min/kg"}, {"measurement": "bioavailability", "setting": "[20]", "value": 32, "unit": "%"}, {"measurement": "clearance", "setting": "[21]", "value": 16.5, "unit": "mL/min/kg"}, {"measurement": "IC50", "setting": "[22]", "value": 182, "unit": "nM"}, {"measurement": "IC50", "setting": "[23]", "value": 320, "unit": "nM"}, {"measurement": "IC50", "setting": "[24]", "value": 202, "unit": "nM"}, {"measurement": "Vd", "setting": "[25]", "value": 0.8, "unit": "L/kg"}, {"measurement": "Vd", "setting": "[26]", "value": 1.9, "unit": "L/kg"}, {"measurement": "IC50", "setting": "[27]", "value": 194, "unit": "nM"}]}
